# According to ChEMBL document CHEMBL4610035, “Synthesis and biological evaluation of novel 3-benzylcoumarin-imidazolium salts” (Bioorg Med Chem Lett, 2020):
# What was measured:
# [1] = test system: HL-60; experiment: Antiproliferative activity against human HL60 cells assessed as growth inhibition incubated up to 4 days by MTS assay; format: functional, cell-based; conditions: HL-60, 96 h
# Outline: (§1)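 Five human tumour cell lines were assayed by MTS. IC50 is the compound concentration that cuts optical density of treated cells by 50% relative to untreated cells. Mean of three independent determinations.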
# [2] = test system: SMMC-7721; experiment: Antiproliferative activity against human SMMC7721 cells assessed as growth inhibition incubated up to 4 days by MTS assay; format: functional, cell-based; conditions: SMMC-7721, 96 h; outline: as §1
# [3] = test system: A549; experiment: Antiproliferative activity against human A549 cells assessed as growth inhibition incubated up to 4 days by MTS assay; format: functional, cell-based; conditions: A549, 96 h; outline: as §1
# [4] = test system: MCF7; experiment: Antiproliferative activity against human MCF7 cells assessed as growth inhibition incubated up to 4 days by MTS assay; format: functional, cell-based; conditions: MCF7, 96 h; outline: as §1
# [5] = test system: SW480; experiment: Antiproliferative activity against human SW480 cells assessed as growth inhibition incubated up to 4 days by MTS assay; format: functional, cell-based; conditions: SW480, 96 h; outline: as §1
# [6] = test system: SMMC-7721; experiment: Induction of apoptosis in human SMMC7721 cells assessed as viable cells at 2 uM after 48 hrs by Annexin-V/PI-staining based flow cytometry (reference value: 96.9%); format: functional; conditions: SMMC-7721, 48 h, read-out: Activity
# [7] = test system: SMMC-7721; experiment: Induction of apoptosis in human SMMC7721 cells assessed as early apoptotic cells at 2 uM after 48 hrs by Annexin-V/PI-staining based flow cytometry (reference value: 1.25%); format: functional
# [8] = test system: SMMC-7721; experiment: Induction of apoptosis in human SMMC7721 cells assessed as late apoptotic cells at 2 uM after 48 hrs by Annexin-V/PI-staining based flow cytometry (reference value: 0.649%); format: functional
# [9] = test system: SMMC-7721; experiment: Induction of apoptosis in human SMMC7721 cells assessed as necrotic cells at 2 uM after 48 hrs by Annexin-V/PI-staining based flow cytometry (reference value: 1.24%); format: functional
# [10] = test system: SMMC-7721; experiment: Induction of apoptosis in human SMMC7721 cells assessed as viable cells at 4 uM after 48 hrs by Annexin-V/PI-staining based flow cytometry (reference value: 96.9%); format: functional; conditions: SMMC-7721, 48 h, read-out: Activity
# [11] = test system: SMMC-7721; experiment: Induction of apoptosis in human SMMC7721 cells assessed as early apoptotic cells at 4 uM after 48 hrs by Annexin-V/PI-staining based flow cytometry (reference value: 1.25%); format: functional
# [12] = test system: SMMC-7721; experiment: Induction of apoptosis in human SMMC7721 cells assessed as late apoptotic cells at 4 uM after 48 hrs by Annexin-V/PI-staining based flow cytometry (reference value: 0.649%); format: functional
# [13] = test system: SMMC-7721; experiment: Induction of apoptosis in human SMMC7721 cells assessed as necrotic cells at 4 uM after 48 hrs by Annexin-V/PI-staining based flow cytometry (reference value: 1.24%); format: functional
# [14] = test system: SMMC-7721; experiment: Induction of apoptosis in human SMMC7721 cells assessed as viable cells at 8 uM after 48 hrs by Annexin-V/PI-staining based flow cytometry (reference value: 96.9%); format: functional; conditions: SMMC-7721, 48 h, read-out: Activity
# [15] = test system: SMMC-7721; experiment: Induction of apoptosis in human SMMC7721 cells assessed as early apoptotic cells at 8 uM after 48 hrs by Annexin-V/PI-staining based flow cytometry (reference value: 1.25%); format: functional
# [16] = test system: SMMC-7721; experiment: Induction of apoptosis in human SMMC7721 cells assessed as late apoptotic cells at 8 uM after 48 hrs by Annexin-V/PI-staining based flow cytometry (reference value: 0.649%); format: functional
# [17] = test system: SMMC-7721; experiment: Induction of apoptosis in human SMMC7721 cells assessed as necrotic cells at 8 uM after 48 hrs by Annexin-V/PI-staining based flow cytometry (reference value: 1.24%); format: functional
# [18] = test system: SMMC-7721; experiment: Induction of cell cycle arrest in human SMMC7721 cells assessed as accumulation at G0/G1 phase at 2 uM after 24 hrs by propidium iodide staining based flow cytometric analysis (reference value: 63.71 +/- 0.31%); format: functional
# [19] = test system: SMMC-7721; experiment: Induction of cell cycle arrest in human SMMC7721 cells assessed as accumulation at G0/G1 phase at 4 uM after 24 hrs by propidium iodide staining based flow cytometric analysis (reference value: 63.71 +/- 0.31%); format: functional
# [20] = test system: SMMC-7721; experiment: Induction of cell cycle arrest in human SMMC7721 cells assessed as accumulation at G0/G1 phase at 8 uM after 24 hrs by propidium iodide staining based flow cytometric analysis (reference value: 63.71 +/- 0.31%); format: functional
# [21] = test system: SMMC-7721; experiment: Induction of cell cycle arrest in human SMMC7721 cells assessed as accumulation at S phase at 2 uM after 24 hrs by propidium iodide staining based flow cytometric analysis (reference value: 23.26 +/- 0.57%); format: functional
# [22] = test system: SMMC-7721; experiment: Induction of cell cycle arrest in human SMMC7721 cells assessed as accumulation at S phase at 4 uM after 24 hrs by propidium iodide staining based flow cytometric analysis (reference value: 23.26 +/- 0.57%); format: functional
# [23] = test system: SMMC-7721; experiment: Induction of cell cycle arrest in human SMMC7721 cells assessed as accumulation at S phase at 8 uM after 24 hrs by propidium iodide staining based flow cytometric analysis (reference value: 23.26 +/- 0.57%); format: functional
# [24] = test system: SMMC-7721; experiment: Induction of cell cycle arrest in human SMMC7721 cells assessed as accumulation at G2/M phase at 2 uM after 24 hrs by propidium iodide staining based flow cytometric analysis (reference value: 6.70 +/- 0.63%); format: functional
# [25] = test system: SMMC-7721; experiment: Induction of cell cycle arrest in human SMMC7721 cells assessed as accumulation at G2/M phase at 4 uM after 24 hrs by propidium iodide staining based flow cytometric analysis (reference value: 6.70 +/- 0.63%); format: functional
# [26] = test system: SMMC-7721; experiment: Induction of cell cycle arrest in human SMMC7721 cells assessed as accumulation at G2/M phase at 8 uM after 24 hrs by propidium iodide staining based flow cytometric analysis (reference value: 6.70 +/- 0.63%); format: functional
# [27] = test system: SMMC-7721; experiment: Induction of cell cycle arrest in human SMMC7721 cells assessed as accumulation at sub-G1 phase at 2 uM after 24 hrs by propidium iodide staining based flow cytometric analysis (reference value: 3.173 +/- 0.26%); format: functional
# [28] = test system: SMMC-7721; experiment: Induction of cell cycle arrest in human SMMC7721 cells assessed as accumulation at sub-G1 phase at 4 uM after 24 hrs by propidium iodide staining based flow cytometric analysis (reference value: 3.173 +/- 0.26%); format: functional
# [29] = test system: SMMC-7721; experiment: Induction of cell cycle arrest in human SMMC7721 cells assessed as accumulation at sub-G1 phase at 8 uM after 24 hrs by propidium iodide staining based flow cytometric analysis (reference value: 3.173 +/- 0.26%); format: functional
smiles,measurement,setting,value
Cc1cc2c(cc1C)[n+](CC(=O)c1ccc3ccccc3c1)cn2C(c1ccccc1)c1cc2ccccc2oc1=O.[Br-] (centres undefined),IC50,[1],2.07 µM
same,IC50,[2],3.77 µM
same,IC50,[3],4.51 µM
same,IC50,[4],2.04 µM
same,IC50,[5],2.32 µM
same,viability at 2 µM,[6],96.4%
same,Activity,[7],1.3%
same,Activity,[8],0.698%
same,Activity,[9],1.58%
same,viability at 4 µM,[10],93.2%
same,Activity,[11],4.82%
same,Activity,[12],1.39%
same,Activity,[13],0.541%
same,viability at 8 µM,[14],60.9%
same,Activity,[15],25.6%
same,Activity,[16],11.2%
same,Activity,[17],2.27%
same,Activity,[18],65.02%
same,Activity,[19],67.69%
same,Activity,[20],70.88%
same,Activity,[21],21.82%
same,Activity,[22],22.47%
same,Activity,[23],16.42%
same,Activity,[24],6.92%
same,Activity,[25],7.59%
same,Activity,[26],9.68%
same,Activity,[27],3.25%
same,Activity,[28],5.16%
same,Activity,[29],2.54%
